Several values for one entry are separate records, joined by “and”; a condition that tells them apart may be missing. Equal entries are not always repeated.
Test system: HEK-293T
Assay: Multiplex assay against HEK293T
Format: toxicity, cell-based
Conditions: human
Procedure, shortened: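 Compound was added to live cells that had been stained at seeding with Hoechst33342, BioTracker Green Microtubule Cytoskeleton Dye, MitoTracker Red and Annexin V Alexa Fluor 680, and imaging followed on a CQ1 microscope at 37°C and 5% CO2. CellPathfinder machine-learning gating divided cells into Hoechst high-intensity objects or normal cells, normal cells into healthy, pyknosed or fragmented nuclei, and pyknosed cells into mitotic or apoptotic. Tubulin, mitochondrial-mass and membrane-permeability phenotypes are per cents of healthy-nucleus cells.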

[1] = 12 h, 1 µM, compound concentration 1 uM
[2] = 12 h, 10 µM, compound concentration 10 uM
[3] = 24 h, 1 µM, compound concentration 1 uM
[4] = 24 h, 10 µM, compound concentration 10 uM
[5] = 48 h, 1 µM, compound concentration 1 uM
[6] = 48 h, 10 µM, compound concentration 10 uM

SMILES: CC(C)C[C@H](NC(=O)c1cc2ccccc2s1)C(=O)N1CCN(C(=O)[C@H](CO)NS(=O)(=O)c2ccc(Cl)cc2Cl)CC1
- Population Apoptotic (%) [1]: 10.07% and 13.45%
- Population Fragmented Nuclei (%) [1]: 3.47% and 8.64%
- Population Healthy Nuclei (%) [1]: 52.68% and 17.9%
- Population Hoechst High Intensity Objects (%) [1]: 0.31% and 0%
- Population Membrane Permeable-Phenotype (%) [1]: 1.8% and 0%
- Population Mitochondria Different-Phenotype (%) [1]: 37.13% and 31.03%
- Population Mitotic Cells (%) [1]: 89.93% and 86.55%
- Population Normal (%) [1]: 99.69% and 100%
- Population Pyknosed Nuclei (%) [1]: 43.85% and 73.46%
- Population Tubulin-Different-Phenotype (%) [1]: 16.17% and 48.28%
- Total Cell Count [1]: 318 and 162
- Population Apoptotic (%) [2]: 19.05% and 16.13%
- Population Fragmented Nuclei (%) [2]: 2.43% and 2.16%
- Population Hoechst High Intensity Objects (%) [2]: 0.69% and 0%
- Population Membrane Permeable-Phenotype (%) [2]: 0.88% and 0%
- Population Mitotic Cells (%) [2]: 80.95% and 83.87%
- Population Normal (%) [2]: 99.31% and 100%
- Population Pyknosed Nuclei (%) [2]: 58.33% and 89.21%
- Population Tubulin-Different-Phenotype (%) [2]: 87.61% and 58.33%
- Total Cell Count [2]: 290 and 139
- Population Apoptotic (%) [3]: 16.78% and 26.05%
- Population Fragmented Nuclei (%) [3]: 1.48% and 4.6%
- Population Healthy Nuclei (%) [3]: 67.09% and 27.01%
- Population Hoechst High Intensity Objects (%) [3]: 0%
- Population Membrane Permeable-Phenotype (%) [3]: 2.83% and 2.13%
- Population Mitochondria Different-Phenotype (%) [3]: 27.67% and 38.3%
- Population Mitotic Cells (%) [3]: 83.22% and 73.95%
- Population Normal (%) [3]: 100%
- Population Pyknosed Nuclei (%) [3]: 31.43% and 68.39%
- Population Tubulin-Different-Phenotype (%) [3]: 38.68% and 19.15%
- Total Cell Count [3]: 474 and 174
- Population Apoptotic (%) [4]: 47.8% and 42.62%
- Population Fragmented Nuclei (%) [4]: 3.25% and 4.03%
- Population Hoechst High Intensity Objects (%) [4]: 0.65% and 0%
- Population Membrane Permeable-Phenotype (%) [4]: 0% and 4.76%
- Population Mitochondria Different-Phenotype (%) [4]: 74.82% and 42.86%
- Population Mitotic Cells (%) [4]: 52.2% and 57.38%
- Population Normal (%) [4]: 99.35% and 100%
- Population Pyknosed Nuclei (%) [4]: 51.62% and 81.88%
- Population Tubulin-Different-Phenotype (%) [4]: 100% and 90.48%
- Total Cell Count [4]: 310 and 149
- Population Apoptotic (%) [5]: 11.27% and 26%
- Population Fragmented Nuclei (%) [5]: 1.67% and 1.87%
- Population Healthy Nuclei (%) [5]: 84.35% and 51.4%
- Population Hoechst High Intensity Objects (%) [5]: 0.1% and 0.47%
- Population Membrane Permeable-Phenotype (%) [5]: 6.07% and 4.55%
- Population Mitochondria Different-Phenotype (%) [5]: 35.82% and 54.55%
- Population Mitotic Cells (%) [5]: 88.73% and 74%
- Population Normal (%) [5]: 99.9% and 99.53%
- Population Apoptotic (%) [6]: 55.17% and 79.57%
- Population Fragmented Nuclei (%) [6]: 2.27% and 2.56%
- Population Healthy Nuclei (%) [6]: 64.87% and 37.82%
- Population Hoechst High Intensity Objects (%) [6]: 0.28% and 0%
- Population Membrane Permeable-Phenotype (%) [6]: 1.31% and 1.69%
- Population Mitochondria Different-Phenotype (%) [6]: 97.38% and 91.53%
- Population Mitotic Cells (%) [6]: 44.83% and 20.43%
- Population Normal (%) [6]: 99.72% and 100%
- Population Pyknosed Nuclei (%) [6]: 32.86% and 59.62%
- Population Tubulin-Different-Phenotype (%) [6]: 94.32% and 98.31%
- Total Cell Count [6]: 354 and 156

SMILES: COc1cc(C(=O)N(CCCc2ccccc2)Cc2ccc(CC(=O)O)cc2)cc(OC)c1C
- Population Apoptotic (%) [1]: 45% and 44%
- Population Fragmented Nuclei (%) [1]: 7% and 6%
- Population Healthy Nuclei (%) [1]: 82% and 84%
- Population Hoechst High Intensity Objects (%) [1]: 5% and 4%
- Population Membrane Permeable-Phenotype (%) [1]: 0%
- Population Mitochondria Different-Phenotype (%) [1]: 47% and 50%
- Population Mitotic Cells (%) [1]: 55%
- Population Normal (%) [1]: 94% and 95%
- Population Pyknosed Nuclei (%) [1]: 10% and 9%
- Population Tubulin-Different-Phenotype (%) [1]: 31% and 19%
- Total Cell Count [1]: 395 and 410
- Population Apoptotic (%) [2]: 30% and 47%
- Population Fragmented Nuclei (%) [2]: 6% and 4%
- Population Healthy Nuclei (%) [2]: 77% and 82%
- Population Hoechst High Intensity Objects (%) [2]: 8% and 6%
- Population Membrane Permeable-Phenotype (%) [2]: 1% and 0%
- Population Mitochondria Different-Phenotype (%) [2]: 46% and 67%
- Population Mitotic Cells (%) [2]: 70% and 52%
- Population Normal (%) [2]: 91% and 93%
- Population Pyknosed Nuclei (%) [2]: 15% and 13%
- Population Tubulin-Different-Phenotype (%) [2]: 52% and 44%
- Total Cell Count [2]: 431 and 438
- Population Apoptotic (%) [3]: 32% and 48%
- Population Fragmented Nuclei (%) [3]: 7%
- Population Healthy Nuclei (%) [3]: 78% and 82%
- Population Hoechst High Intensity Objects (%) [3]: 5% and 3%
- Population Membrane Permeable-Phenotype (%) [3]: 0%
- Population Mitochondria Different-Phenotype (%) [3]: 27% and 26%
- Population Mitotic Cells (%) [3]: 67% and 51%
- Population Normal (%) [3]: 94% and 96%
- Population Pyknosed Nuclei (%) [3]: 14% and 9%
- Population Tubulin-Different-Phenotype (%) [3]: 15% and 10%
- Total Cell Count [3]: 483 and 507
- Population Apoptotic (%) [4]: 34% and 42%
- Population Fragmented Nuclei (%) [4]: 7%
- Population Healthy Nuclei (%) [4]: 80% and 79%
- Population Hoechst High Intensity Objects (%) [4]: 7% and 6%
- Population Membrane Permeable-Phenotype (%) [4]: 0%
- Population Mitochondria Different-Phenotype (%) [4]: 39% and 50%
- Population Mitotic Cells (%) [4]: 65% and 57%
- Population Normal (%) [4]: 92% and 93%
- Population Pyknosed Nuclei (%) [4]: 12%
- Population Tubulin-Different-Phenotype (%) [4]: 43% and 38%
- Total Cell Count [4]: 549 and 526
- Population Apoptotic (%) [5]: 30% and 26%
- Population Fragmented Nuclei (%) [5]: 12% and 9%
- Population Healthy Nuclei (%) [5]: 77% and 83%
- Population Hoechst High Intensity Objects (%) [5]: 1% and 3%
- Population Membrane Permeable-Phenotype (%) [5]: 1%
- Population Mitochondria Different-Phenotype (%) [5]: 16% and 17%
- Population Mitotic Cells (%) [5]: 69% and 73%
- Population Normal (%) [5]: 98% and 96%
- Population Pyknosed Nuclei (%) [5]: 9% and 7%
- Population Tubulin-Different-Phenotype (%) [5]: 11% and 9%
- Total Cell Count [5]: 812 and 753
- Population Apoptotic (%) [6]: 32% and 33%
- Population Fragmented Nuclei (%) [6]: 12% and 15%
- Population Healthy Nuclei (%) [6]: 76% and 75%
- Population Hoechst High Intensity Objects (%) [6]: 4% and 8%
- Population Membrane Permeable-Phenotype (%) [6]: 1%
- Population Mitochondria Different-Phenotype (%) [6]: 29% and 37%
- Population Mitotic Cells (%) [6]: 67% and 66%
- Population Normal (%) [6]: 95% and 91%
- Population Pyknosed Nuclei (%) [6]: 11% and 9%
- Population Tubulin-Different-Phenotype (%) [6]: 29% and 34%
- Total Cell Count [6]: 729 and 632

— ChEMBL document CHEMBL5724801, “EUbOPEN Chemogenomics Library - Multiplex” (2024)
